Measured values as given in ChEMBL document CHEMBL1157754, “Polyketides from the ascomycete fungus Leptosphaeria sp” (J Nat Prod, 2010).

Key:
Format in all cases: functional, organism-based
Aspergillus flavus = test: Antifungal activity against Aspergillus flavus CGMCC 3.0951 after 48 hrs by Alamar blue assay; settings: CGMCC 3.0951, 48 h
Pyricularia oryzae = test: Antifungal activity against Pyricularia oryzae CGMCC 3.3283 after 48 hrs by Alamar blue assay; settings: CGMCC 3.3283, 48 h
Outline: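 Broth microdilution per NCCLS recommendations, in triplicate. Strain grown on PDA, then in broth at 28 °C for 48 h. Final suspension 10^4 hyphae/mL in PDB. Samples from 4 mg/mL DMSO stock, serially diluted. Alamar blue added as indicator; incubated 28 °C for 48 h. Fluorescence read at Ex/Em 544/590 nm. Inhibition plotted against concentration to give IC50.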

Microdochium nivale = test: Antifungal activity against Fusarium nivale CGMCC 3.4600 after 48 hrs by Alamar blue assay; settings: CGMCC 3.4600, 48 h
Outline: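 Plant-pathogen broth microdilution per NCCLS, in triplicate. F. nivale was grown on PDA, then in broth at 28 °C for 48 h, and suspended at 10^4 hyphae/mL in PDB. Serial dilutions were made from a 4 mg/mL DMSO stock. Alamar blue was the indicator and carbendazim the positive control. After incubation at 28 °C for 48 h, fluorescence was read at 544/590 nm, and IC50 was derived from the inhibition-concentration plot.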

`C[C@@H]1[C@H](O)[C@@H](C)/C=C/C=C/C=C/C=C/C=C/C=C/C=C/[C@H](O[C@@H]2O[C@H](C)[C@@H](O)[C@H](N)[C@@H]2O)C[C@@H]2O[C@](O)(C[C@@H](O)C[C@@H](O)[C@H](O)CC[C@@H](O)C[C@@H](O)CC(=O)O[C@H]1C)C[C@H](O)[C@H]2C(=O)O` [AMPHOTERICIN B] gave an IC50 (Aspergillus flavus) of 3.3 µM.

In the case of `COC(=O)Nc1nc2ccccc2[nH]1` [CARBENDAZIM], the IC50 (Pyricularia oryzae) is reported as 5 µM and the IC50 (Microdochium nivale) is reported as 2.6 µM.

Compound `C[C@@H]1CC(=O)c2c(coc2-c2c(O)cccc2O)[C@@H]1O` [LEPTOSPHAERIN A] has an IC50 (Pyricularia oryzae) of over 150 µM, an IC50 (Microdochium nivale) of over 150 µM and an IC50 (Aspergillus flavus) of over 150 µM.

Compound `C[C@@H]1CC(=O)c2c(coc2-c2c(O)cccc2O)[C@H]1O` [LEPTOSPHAERIN B] has an IC50 (Pyricularia oryzae) of over 150 µM, an IC50 (Microdochium nivale) of over 150 µM and an IC50 (Aspergillus flavus) of over 150 µM.

With `CC1=C[C@H](O)[C@@]2(Oc3cccc(O)c3C2=O)[C@H](C)C1=O` [LEPTOSPHAERIN C] the IC50 (Pyricularia oryzae) was 80.3 µM, the IC50 (Microdochium nivale) was 144 µM and the IC50 (Aspergillus flavus) was 81.4 µM.

In the case of `Cc1cc(O)c2c(c1O)COc1cccc(O)c1C2=O` [LEPTOSPHAERIN D], the IC50 (Pyricularia oryzae) is reported as 18.1 µM, the IC50 (Microdochium nivale) is reported as 12.5 µM and the IC50 (Aspergillus flavus) is reported as over 150 µM.

With `Cc1cc(CO)c2c(=O)c3c(O)cc(O)cc3oc2c1` [LEPTOSPHAERIN E] the IC50 (Pyricularia oryzae) was over 150 µM, the IC50 (Microdochium nivale) was over 150 µM and the IC50 (Aspergillus flavus) was over 150 µM.

Compound `C[C@@H]1C[C@H](O)[C@H]2C(=O)c3c(O)cccc3O[C@]2(C)[C@H]1O` [LEPTOSPHAERIN F] has an IC50 (Pyricularia oryzae) of over 150 µM, an IC50 (Microdochium nivale) of over 150 µM and an IC50 (Aspergillus flavus) of over 150 µM.

`C[C@@H]1CC(O)=C2C(=O)c3c(O)cccc3O[C@]2(C)[C@H]1O` [LEPTOSPHAERIN G] was tested, and the IC50 (Pyricularia oryzae) was over 150 µM, the IC50 (Microdochium nivale) was over 150 µM and the IC50 (Aspergillus flavus) was 14.8 µM.
